Activity calls are given as the source filed them. The calls are words filed in the database; no cut-off is given here.

The results in this text go back to ChEMBL document CHEMBL1143714, “Nocardichelins A and B, siderophores from Nocardia strain acta 3026” (2007).

The test system of one assay is Saccharomyces cerevisiae. Put plainly: Growth inhibition against yeast after 48 hrs by agar plate diffusion assay. Type of assay: functional, organism-based. In a few lines:
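10 µL sample aliquots applied to 6 mm filter disks placed on inoculated test plates; fungal plates incubated 48 h at temperature optimal for the test organism; activity read from growth inhibition on agar.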

The next assay concerns AGS. The assay can be described thus: Growth inhibition of human AGS cells after 48 hrs. In kind it is functional. The procedure, abridged:
(§1)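 Run per NCI guidelines. Cells grown in RPMI 1640 with 10% fetal calf serum, 5% CO2, humidified. Compounds added after 24 h as DMSO solutions at 0.1-10 µg/mL, 0.1% final DMSO, then 48 h further culture. Cell count by sulforhodamine B protein staining. GI50 (50% growth inhibition) and TGI derived.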

A further assay concerns HepG2. Put plainly: Growth inhibition of human HepG2 cells after 48 hrs. In kind it is functional. The conditions noted are these: HepG2, 48 h. In a few lines:
as §1

A short description of assay [1]: Growth inhibition of human MCF cells after 48 hrs. Type of assay: functional. In a few lines:
as §1

In the case of `CCCCCCCCCCCCC/C=C\C(=O)N(O)CCCCCNC(=O)CCC(=O)N(O)CCCCCNC(=O)[C@@H]1COC(c2ccccc2O)=N1` [NOCARDICHELIN A], the result in the assay with Saccharomyces cerevisiae was inactive. Further, the GI50 in the assay on AGS is 28.2 nM; in the assay on HepG2 it was 282 nM; in assay [1] it was 202 nM. Also, the TGI in the assay with AGS is 202 nM; in the assay on HepG2 it was 471 nM; in assay [1], 538 nM.

Consider `CCCCCCCCCCC/C=C\C(=O)N(O)CCCCCNC(=O)CCC(=O)N(O)CCCCCNC(=O)[C@@H]1COC(c2ccccc2O)=N1` [NOCARDICHELIN B], for which the outcome in the assay with Saccharomyces cerevisiae was inactive. Besides, the GI50 was determined as 44.7 nM in the assay with AGS, 69.9 nM with HepG2 and 1130 nM in assay [1]. Moreover, the values for the concentration for total growth inhibition (TGI) (in the assay on AGS; in the assay on HepG2; in assay [1]) were 1500 nM, 335 nM and 3490 nM, respectively.
